ChEMBL document CHEMBL1124662, “Antiinflammatory activity of a series of substituted 2,3-dihydro-6-hydroxypyrimido[2,1-f]purine-4,8(1H,9H)-diones” (J Med Chem, 1989)
Values joined by “and” are separate entries in the source; they are usually repeats but may differ in a detail not shown here. Equal entries are not always repeated. One block for each compound: values may come before it.

Tests used:
Rattus norvegicus [1] = experiment: Anti-inflammatory activity against reverse passive […] reaction-synovitis in rat at 50 mg/kg oral dose; assay type: functional
In short: (§1)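 Lewis rats dosed orally with drug or placebo 1 h before iv bovine serum albumin in saline, then 0.54 mg rabbit anti-BSA antibody intraarticular in one knee, saline in the other, under light anesthesia. Second oral dose at 3 h; the dose used is the total given before and after induction.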

Rattus norvegicus [2] = experiment: Prophylactic antiinflammatory activity against adjuvant arthritic rat at dose of 50 mg/kg in noninjected 1 degree paw.; assay type: functional
In short: (§2)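 Heat-killed Mycobacterium tuberculosis ground and homogenized in paraffin oil (6 mg/mL); 0.1 mL injected into left hind paw. Drug dosed 1 h before challenge, then daily for 21 consecutive days; controls received methylcellulose. Both hind paw volumes measured by plethysmograph immediately and on day 21; % inhibition of Δ paw volume.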

Rattus norvegicus [3] = experiment: Prophylactic antiinflammatory activity against adjuvant arthritic rat at dose of 25 mg/kg in noninjected 2 degree paw.; assay type: functional; in short: as §2
Rattus norvegicus [4] = experiment: Antiinflammatory activity against reverse passive Arthus reaction-synovitis in rat at dose of 50 mg/kg per orally.; assay type: functional; conditions: po; in short: as §1
Rattus norvegicus [5] = experiment: Prophylactic antiinflammatory activity against adjuvant arthritic rat at dose of 50 mg/kg in noninjected 2 degree paw.; assay type: functional; in short: as §2
Rattus norvegicus [6] = experiment: Prophylactic antiinflammatory activity against adjuvant arthritic rat at dose of 25 mg/kg in noninjected 1 degree paw.; assay type: functional; in short: as §2
[7] = Therapeutic oral administration in adjuvant arthritic rat model at 25 mg/kg in noninjected 2 degree paw; assay type: ADME, organism-based; set-up: dose 25 mg/kg, route oral
In short: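 Adjuvant arthritis (heat-killed M. tuberculosis in paraffin oil, 6 mg/mL, 0.1 mL into left hind paw) left to develop 7 days before first oral dose; treatment continued 35 days. Controls given methylcellulose; hind paw volumes measured by plethysmograph as Δ paw volume; % inhibition.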

Rattus norvegicus [8] = experiment: Prophylactic anti-inflammatory activity in adjuvant arthritic rat at 27 mg/kg in noninjected 1 degree paw; assay type: functional; in short: as §2
Rattus norvegicus [9] = experiment: Prophylactic anti-inflammatory activity in adjuvant arthritic rat at 9 mg/kg in noninjected 2 degree paw; assay type: functional; in short: as §2
Rattus norvegicus [10] = experiment: Prophylactic anti-inflammatory activity in adjuvant arthritic rat at 27 mg/kg in noninjected 2 degree paw; assay type: functional; in short: as §2
Rattus norvegicus [11] = experiment: Prophylactic anti-inflammatory activity in adjuvant arthritic rat at 3 mg/kg in noninjected 2 degree paw; assay type: functional; in short: as §2
Cyclooxygenase = biological target: T1, Cyclooxygenase (Rattus norvegicus, UniProt P35355+Q63921); experiment: Inhibitory activity against Prostaglandin G/H synthase in an in vitro rat neutrophil assay; assay type: protein assay
T1 sequence (P35355 whole entry): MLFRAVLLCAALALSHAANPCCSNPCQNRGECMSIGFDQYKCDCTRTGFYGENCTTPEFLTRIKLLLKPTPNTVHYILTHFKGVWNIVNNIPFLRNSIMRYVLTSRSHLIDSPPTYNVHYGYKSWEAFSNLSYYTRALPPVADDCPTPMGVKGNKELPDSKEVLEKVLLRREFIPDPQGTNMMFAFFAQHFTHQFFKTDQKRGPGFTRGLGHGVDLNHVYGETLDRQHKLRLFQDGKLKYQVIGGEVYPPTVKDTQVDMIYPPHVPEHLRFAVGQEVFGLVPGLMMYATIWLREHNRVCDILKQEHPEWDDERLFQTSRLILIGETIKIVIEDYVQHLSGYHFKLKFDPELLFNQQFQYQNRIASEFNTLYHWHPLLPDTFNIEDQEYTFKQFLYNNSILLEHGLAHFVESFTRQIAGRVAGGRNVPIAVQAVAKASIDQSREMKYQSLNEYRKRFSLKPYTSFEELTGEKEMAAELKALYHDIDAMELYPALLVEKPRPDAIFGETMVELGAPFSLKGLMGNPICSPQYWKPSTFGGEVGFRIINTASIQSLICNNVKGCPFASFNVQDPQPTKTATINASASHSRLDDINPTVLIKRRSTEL
T1 sequence (Q63921 whole entry): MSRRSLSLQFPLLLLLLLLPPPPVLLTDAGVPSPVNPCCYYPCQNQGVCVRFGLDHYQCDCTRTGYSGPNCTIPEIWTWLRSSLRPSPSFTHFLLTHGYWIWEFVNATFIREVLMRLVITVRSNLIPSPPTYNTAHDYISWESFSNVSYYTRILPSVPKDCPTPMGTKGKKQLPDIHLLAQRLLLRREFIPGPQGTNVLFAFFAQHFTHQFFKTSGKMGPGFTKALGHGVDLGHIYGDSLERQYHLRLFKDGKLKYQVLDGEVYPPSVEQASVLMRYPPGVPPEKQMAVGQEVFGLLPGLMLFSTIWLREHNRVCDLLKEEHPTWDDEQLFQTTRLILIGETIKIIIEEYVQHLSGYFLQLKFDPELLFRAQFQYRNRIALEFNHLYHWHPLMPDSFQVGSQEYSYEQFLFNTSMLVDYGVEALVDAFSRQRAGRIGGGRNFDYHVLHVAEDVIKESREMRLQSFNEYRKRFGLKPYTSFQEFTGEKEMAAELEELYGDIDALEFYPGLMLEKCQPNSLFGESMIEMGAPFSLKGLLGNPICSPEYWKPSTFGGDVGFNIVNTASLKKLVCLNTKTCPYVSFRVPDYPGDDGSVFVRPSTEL

Rattus norvegicus [12] = experiment: Anti-inflammatory activity against reverse passive […] reaction-synovitis in rat at 100 mg/kg oral dose; assay type: functional; in short: as §1
Rattus norvegicus [13] = experiment: Prophylactic oral administration in adjuvant arthritic rat model at 27 mg/kg in noninjected 2 degree paw; assay type: functional; in short: as §2
Rattus norvegicus [14] = experiment: Prophylactic anti-inflammatory activity in adjuvant arthritic rat at 3 mg/kg in noninjected 1 degree paw; assay type: functional; in short: as §2
Rattus norvegicus [15] = experiment: Prophylactic anti-inflammatory activity in adjuvant arthritic rat at 9 mg/kg in noninjected 1 degree paw; assay type: functional; in short: as §2
[16] = Inhibition of guinea pig Phosphodiesterase; set-up: species or system Cavia porcellus
Rattus norvegicus [17] = experiment: Prophylactic anti-inflammatory activity in adjuvant arthritic rat at 50 mg/kg in noninjected 1 degree paw; assay type: functional; in short: as §2
Rattus norvegicus [18] = experiment: Prophylactic anti-inflammatory activity in adjuvant arthritic rat at 12.5 mg/kg in noninjected 1 degree paw; assay type: functional; in short: as §2
Rattus norvegicus [19] = experiment: Prophylactic anti-inflammatory activity in adjuvant arthritic rat at 12.5 mg/kg in noninjected 2 degree paw; assay type: functional; in short: as §2
Rattus norvegicus [20] = experiment: Prophylactic anti-inflammatory activity in adjuvant arthritic rat at 25 mg/kg in noninjected 2 degree paw; assay type: functional; in short: as §2
Rattus norvegicus [21] = experiment: Prophylactic anti-inflammatory activity adjuvant arthritic rat at 50 mg/kg in noninjected 2 degree paw; assay type: functional; in short: as §2
Rattus norvegicus [22] = experiment: Prophylactic anti-inflammatory activity in adjuvant arthritic rat at 25 mg/kg in noninjected 1 degree paw; assay type: functional; in short: as §2
Rattus norvegicus [23] = experiment: Prophylactic oral administration in adjuvant arthritic rat model at 25 mg/kg in noninjected 2 degree paw; assay type: functional; in short: as §2
Rattus norvegicus [24] = experiment: Prophylactic anti-inflammatory activity in adjuvant arthritic rat at 45 mg/kg in noninjected 1 degree paw; assay type: functional; in short: as §2
Rattus norvegicus [25] = experiment: Prophylactic anti-inflammatory activity in adjuvant arthritic rat at 45 mg/kg in noninjected 2 degree paw; assay type: functional; in short: as §2

Structure (SMILES): CN1CN(C)c2nc3n(Cc4ccccc4)c(O)cc(=O)n3c2C1=O
- inhibition in vivo at 50 mg/kg (Rattus norvegicus [1]): 0%

Structure (SMILES): C#CCc1c(O)n(Cc2ccccc2)c2nc3c(n2c1=O)C(=O)N(C)CN3C
- inhibition in vivo at 50 mg/kg (Rattus norvegicus [2]): 36%
- inhibition in vivo at 25 mg/kg (Rattus norvegicus [3]): 21%
- inhibition in vivo at 50 mg/kg (Rattus norvegicus [4]): 6%
- inhibition in vivo at 50 mg/kg (Rattus norvegicus [5]): 13%
- inhibition in vivo at 25 mg/kg (Rattus norvegicus [6]): 35%

- IC50 (Cyclooxygenase): 6 µM
- IC50 [16]: 37 µM and 200 µM
Structure (SMILES): CC(C)=CCc1c(O)n(Cc2ccccc2)c2nc3c(n2c1=O)C(=O)N(C)CN3C
- ED50 [7]: 15 mg/kg
- inhibition in vivo at 27 mg/kg (Rattus norvegicus [8]): 54%
- inhibition in vivo at 9 mg/kg (Rattus norvegicus [9]): 65%
- inhibition in vivo at 27 mg/kg (Rattus norvegicus [10]): 92%
- inhibition in vivo at 3 mg/kg (Rattus norvegicus [11]): 47%
- inhibition in vivo at 100 mg/kg (Rattus norvegicus [12]): 20%
- ED50 (Rattus norvegicus [13]): 6.02 mg/kg
- inhibition in vivo at 3 mg/kg (Rattus norvegicus [14]): 17%
- inhibition in vivo at 9 mg/kg (Rattus norvegicus [15]): 33%

Structure (SMILES): CN1CN(C)c2nc3n(Cc4ccc(F)cc4)c(O)cc(=O)n3c2C1=O
- inhibition in vivo at 50 mg/kg (Rattus norvegicus [17]): 37%
- inhibition in vivo at 12.5 mg/kg (Rattus norvegicus [18]): 22%
- inhibition in vivo at 12.5 mg/kg (Rattus norvegicus [19]): 21%
- inhibition in vivo at 25 mg/kg (Rattus norvegicus [20]): 24%
- inhibition in vivo at 50 mg/kg (Rattus norvegicus [4]): 9%
- inhibition in vivo at 50 mg/kg (Rattus norvegicus [21]): 46%
- inhibition in vivo at 25 mg/kg (Rattus norvegicus [22]): 36%

Structure (SMILES): CN1CN(C)c2nc3n(Cc4ccccc4)c(O)c(C4C=CCCC4)c(=O)n3c2C1=O (configuration not stated)
- inhibition in vivo at 12.5 mg/kg (Rattus norvegicus [18]): 9%
- inhibition in vivo at 50 mg/kg (Rattus norvegicus [2]): 13%
- inhibition in vivo at 12.5 mg/kg (Rattus norvegicus [19]): 6%
- inhibition in vivo at 25 mg/kg (Rattus norvegicus [3]): 15%
- inhibition in vivo at 50 mg/kg (Rattus norvegicus [4]): 16%
- inhibition in vivo at 50 mg/kg (Rattus norvegicus [5]): 13%
- inhibition in vivo at 25 mg/kg (Rattus norvegicus [6]): 12%

Structure (SMILES): CC(C)=CCSc1cc(=O)n2c3c(nc2n1Cc1ccccc1)N(C)CN(C)C3=O
- inhibition in vivo at 25 mg/kg (Rattus norvegicus [3]): 8%
- inhibition in vivo at 25 mg/kg (Rattus norvegicus [6]): -16%

Structure (SMILES): CN1CN(C)c2nc3n(Cc4ccccc4)c(O)c(C(=O)Nc4ccccc4)c(=O)n3c2C1=O
- inhibition in vivo at 50 mg/kg (Rattus norvegicus [2]): -21%
- inhibition in vivo at 50 mg/kg (Rattus norvegicus [5]): 23%

Structure (SMILES): CN1CN(C)c2nc3n(Cc4ccccc4)c(=O)/c(=C\O)c(=O)n3c2C1=O
- inhibition in vivo at 50 mg/kg (Rattus norvegicus [2]): 6%
- inhibition in vivo at 50 mg/kg (Rattus norvegicus [4]): 34%
- inhibition in vivo at 50 mg/kg (Rattus norvegicus [5]): 32%

Structure (SMILES): C=CCc1c(O)n(Cc2ccc(F)cc2)c2nc3c(n2c1=O)C(=O)N(C)CN3C
- inhibition in vivo at 50 mg/kg (Rattus norvegicus [2]): 10%
- inhibition in vivo at 50 mg/kg (Rattus norvegicus [4]): 40%
- inhibition in vivo at 50 mg/kg (Rattus norvegicus [5]): 49%

Structure (SMILES): CCOC(=O)Cc1c(O)n(Cc2ccccc2)c2nc3c(n2c1=O)C(=O)N(C)CN3C
- inhibition in vivo at 25 mg/kg (Rattus norvegicus [3]): 20%
- inhibition in vivo at 50 mg/kg (Rattus norvegicus [4]): 14%
- inhibition in vivo at 25 mg/kg (Rattus norvegicus [6]): 18%

Structure (SMILES): COc1ccc(Cn2c(O)c(CC=C(C)C)c(=O)n3c4c(nc23)N(C)CN(C)C4=O)cc1
- ED50 (Rattus norvegicus [23]): 14 mg/kg
- inhibition in vivo at 12.5 mg/kg (Rattus norvegicus [18]): 40%
- inhibition in vivo at 12.5 mg/kg (Rattus norvegicus [19]): 63%
- inhibition in vivo at 25 mg/kg (Rattus norvegicus [3]): 69%
- inhibition in vivo at 25 mg/kg (Rattus norvegicus [6]): 45%

Structure (SMILES): CC(C)CCc1c(O)n(Cc2ccccc2)c2nc3c(n2c1=O)C(=O)N(C)CN3C
- inhibition in vivo at 45 mg/kg (Rattus norvegicus [24]): 23%
- inhibition in vivo at 45 mg/kg (Rattus norvegicus [25]): 51%

Structure (SMILES): Cn1c(=O)c2[nH]cnc2n(C)c1=O [AMINOPHYLLINE]
- IC50 [16]: 30 µM
